# Screening data from PubChem BioAssay.
# bIAP inhibitor = intestinal alkaline phosphatase (bovine) inhibition. inhibition, % at 20 µM. purified bovine IAP, CDP-star luminescence, 30 min. 190,000 tested, under 10 active;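 active means over 50% inhibition of intestinal alkaline phosphatase at 20 µM in the single-dose screen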
#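 System: Purified bovine intestinal alkaline phosphatase (IAP) enzyme | Input: IAP diluted 1/65,000,000 in the well | Also added: CDP-star chemiluminescent phosphatase substrate, 30 µM final | Dosing: 20 µM single dose | Times: Enzyme reaction for 30 min at room temperature | Detection: Luminescence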
# hIAP block = human IAP inhibition; purified IAP, CDP-Star luminescence, 30 min; inhibition, % at 10 µM; 330,000 tested, 0.12% active;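 active means inhibition reaching a set limit with compound at 10 µM in the primary screen, cut at about 35% in these data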;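 further: plate controls were DMSO wells with enzyme for no effect and no-enzyme buffer wells for full effect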
# Target sequence (P09923 whole entry, looked up): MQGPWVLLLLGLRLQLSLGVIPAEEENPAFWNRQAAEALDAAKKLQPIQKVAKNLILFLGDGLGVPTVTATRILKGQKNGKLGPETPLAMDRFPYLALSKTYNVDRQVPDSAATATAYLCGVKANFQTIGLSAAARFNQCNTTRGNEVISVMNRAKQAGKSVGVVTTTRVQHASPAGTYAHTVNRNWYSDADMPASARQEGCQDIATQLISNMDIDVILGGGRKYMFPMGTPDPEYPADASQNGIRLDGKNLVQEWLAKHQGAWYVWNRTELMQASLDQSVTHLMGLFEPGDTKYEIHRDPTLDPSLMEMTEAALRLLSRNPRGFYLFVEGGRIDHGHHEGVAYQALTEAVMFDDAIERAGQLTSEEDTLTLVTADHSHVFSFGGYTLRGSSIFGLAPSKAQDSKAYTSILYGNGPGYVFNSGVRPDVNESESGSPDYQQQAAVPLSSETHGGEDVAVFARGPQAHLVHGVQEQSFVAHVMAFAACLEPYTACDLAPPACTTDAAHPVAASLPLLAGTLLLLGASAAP
# hIAP activ = increases human intestinal alkaline phosphatase activity. 330,000 tested, 0.16% active. P09923. purified human IAP, CDP-Star luminescence, 30 min; stronger effect = higher value; 1 = vehicle-only enzyme, 0 = enzyme-free background. AID 2524. activation factor at 10 µM;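 active means activation factor of the enzyme at least 2-fold when tested at 20 µM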
# mIAP activ = increases mouse intestinal alkaline phosphatase activity; activation factor at 10 µM; muIAP, CDP-Star luminescence, 30 min; stronger effect = higher value; 1 = vehicle-only enzyme signal, 0 = enzyme-free wells; AID 2805; 330,000 tested, 0.24% active;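 active means activation factor of at least 2 at 20 µM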
#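 System: mouse IAP enzyme. Reagent: CDP-Star chemiluminescent phosphatase substrate. Benchmarks: DMSO wells, no-enzyme wells. Times: 30 min enzyme-substrate-compound incubation at room temperature. Detection: luminescence from enzymatic CDP-Star hydrolysis. Doses: test compounds delivered from DMSO solution.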
# mIAP block = mouse IAP inhibition. purified mouse IAP, CDP-Star luminescence, 30 min. inhibition, % at 10 µM. 330,000 tested, 0.2% active;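 active means inhibition of at least 40% at 10 µM in the primary screen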;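 further: plate controls were DMSO with enzyme for no effect and no enzyme wells for full effect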
# bIAP act = increases bovine intestinal alkaline phosphatase activity; purified bovine IAP, CDP-star luminescence, 30 min; stronger effect = higher value; fold of DMSO-control signal, blank-subtracted; activation factor at 20 µM; 200,000 tested, 0.17% active; AID 1016;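 active means activation factor of 2 or more at 20 µM, a signal rise over negative controls twice the positive control's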
# hIAP act conf = human IAP activation confirmation. purified IAP, CDP-Star luminescence, 30 min; stronger effect = lower value. shares compounds with hIAP activ. activation (%Activity, negative = activation), % at 8.3 µM. AID 434926. 880 tested, 10% active;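 active means at least twofold enzyme activation in any of six single-dose repeats, which the averaged readout prints as negative percent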
# Numbers without * were called inactive; / = not tested or not shown. The list is not random: actives were taken first. Their share in the collection is about 0.72%.
SMILES,bIAP inhibitor,hIAP block,hIAP activ,mIAP activ,mIAP block,bIAP act,hIAP act conf
O=C(NCC(F)(F)F)Nc1cccnc1,9.9,54.0*,0.46,1.11,-11.4,0.9,7.4
On1onc2c3cc(-c4ccccc4)nc3ccc21,18.3,36.6*,0.634,0.909,9.1,0.8,-3.4
COC(=O)c1ccc(N2C(=O)Nc3ccccc3N2O)cc1,-0.2,8.6,0.914,0.922,7.8,1,/
Cc1cc(C)cc(NC(=O)CCc2ccc(C)o2)c1,/,0.2,0.998,0.648,35.2,/,/
O=C(Nc1ccc(Cl)c(Cl)c1)Oc1ccc(NC(=O)c2ccco2)cc1,-0.4,-100.3,2*,2.2*,-119.9,1,-70.1
COC(=O)c1cc(OC)c(OC)cc1NC(=O)CSc1nnc(-c2cccnc2)n1C,1.4,-114.6,2.15*,1.09,-9.2,1,-12.1
Cc1[nH]n(-c2nc(-c3ccccc3F)cc(=O)[nH]2)c(=O)c1CCO,32.1,71.7*,0.283,0.88,12.0,0.7,-39.7*
CCn1c(=O)c(C(=O)NNC(=O)c2ccc(Cl)cc2Cl)c(O)c2ccccc21,/,-48.9,1.49,0.839,16.1,/,/
C[C@H](CO)N1C[C@H](C)[C@@H](CN(C)S(=O)(=O)c2ccccc2)Oc2ccc(NC(=O)C3CCCCC3)cc2C1=O,/,-4.1,1.04,1.24,-24.3,/,/
C=CCN1C(=O)/C(=C/C=C2/N(CC)c3ccc(S(=O)(=O)N(C)C)cc3N2CC)SC1=S,13.8,35.9*,0.641,0.732,26.8,0.9,0.3
CCCn1c(SCC(=O)NCC(=O)Nc2ccc(F)c(F)c2F)nc2ccccc2c1=O,/,6.3,0.937,1.01,-0.9,/,/
O=C(COC(=O)C1CC1)NCc1ccccc1Cl,15.4,-18.4,1.18,0.999,0.1,0.8,/
CN(Cc1ccccc1)C(=O)Nc1ccc(Cl)cc1,/,-101.9,2.02*,1.03,-3.5,/,-58.7*
CS(=O)(=O)N1CCC(C(=O)Nc2cccc(F)c2)CC1,/,-13.9,1.14,1.05,-5.4,/,/
Cc1ccc(C(C)NC(=S)NC2CCCCC2)cc1C (configuration not stated),/,4.4,0.956,1.62,-62.0,/,/
O=C(CNC(=S)N(CCCN1CCOCC1)Cc1cccs1)NCc1ccccc1Cl,/,-109.5,2.1*,1.01,-0.7,/,14.5
S=C(NCc1ccncc1)Nc1ccc(Cl)cc1,6.5,-100.5,2*,1.08,-7.6,0.9,6.6
Cn1c(/C(C#N)=C(\O)c2cc(Cl)sc2Cl)nc2ccccc21,/,21.3,0.787,0.944,5.6,/,/
CCC1CCCCN1C1Sc2ccc(C(=O)OC)cc2NC1=O (configuration not stated),-9.0,-100.0,2*,1.08,-8.4,1.1,-69.1*
CCc1cccc(CC)c1NC(=O)CN(CC(=O)O)CC(=O)O,/,-109.7,2.1*,1.05,-5.2,/,-5.0
CC(C)C(=O)NC(=S)Nc1ccccc1C(=O)Nc1ccccc1,-4.5,-164.8,2.65*,0.642,35.8,1,-107.6*
COc1ccc(Cl)cc1Nc1nc(N2CCCC2)nc(N2CCCC2)n1,8.8,/,/,/,/,0.9,/
O=C(Cc1coc2ccc3ccccc3c12)Nc1nccs1,2.3,-4.2,1.04,1.07,-7.4,1,/
COc1ccc(NC(=S)NNC(=O)c2nnn(-c3ccccc3)c2C)cc1,0.7,-113.5,2.13*,0.909,9.1,1,24.0
Cc1cc(OCc2cc(C(=O)NC3CCC3)no2)cc(C)c1Cl,/,38.8*,0.612,0.979,2.1,/,-3.4
COc1ccc(C(=O)N2CCOC23CCN(c2ncccn2)CC3)cc1,-5.5,0.1,0.999,1.03,-3.2,1.1,/
Cc1ccc(S(=O)(=O)N(CC(=O)Nc2ccc(C)cc2C)C(=O)N2CCN(C)CC2)cc1,/,36.3*,0.637,0.957,4.3,/,-55.4*
O=C(NNC(=O)c1ccccc1Br)c1ccc2nc[nH]c2c1,/,-102.7,2.03*,0.903,9.7,/,-10.5
O=C(C1CC(=O)N(c2ccccc2F)C1)N1CCOCC1 (configuration not stated),/,8.6,0.914,1.09,-8.7,/,/
Cc1[nH]n(-c2nc(-c3ccccc3)cc(=O)[nH]2)c(=O)c1CCO,35.4,62.1*,0.379,0.877,12.3,0.6,47.5
